Series [1] has as its system Rattus norvegicus. As to the kind of experiment: Antiinflammatory activity in Sprague-Dawley rat assessed as inhibition of croton oil-induced ear edema at 5 mg/kg, ip administered 1 hr before croton oil challenge measured after 3 hrs post challenge relative to control. The format is functional. The gist of the method:
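Male SD rats given compound i.p. (5, 10 or 15 mg/kg) 1 h before topical croton oil (5% in 100 μL acetone) on the inner right ear; the left ear received acetone alone. After 3 h, rats were killed and 6 mm ear punches were taken and measured for thickness. Inhibition calculated relative to the croton-oil-only group; seven rats per group.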

In series [2] the test system is Rattus norvegicus. As to the kind of experiment: Antiinflammatory activity in Sprague-Dawley rat assessed as reduction in carrageenan induced paw edema at 15 mg/kg, ip administered 1 hr before carrageenan challenge measured at 3 hrs post challenge relative to control. Type of series: functional. The gist of the method: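 SD rats given compound i.p. (5, 10 or 15 mg/kg) 1 h before subplantar injection of 1% carrageenan in saline (0.1 mL) into the right hind paw. Paw volume measured by plethysmometer at 1, 3 and 5 h. Edema compared with the carrageenan-only group; seven rats per group.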

The subject of series [3] is Rattus norvegicus. Description: Antiinflammatory activity in Sprague-Dawley rat assessed as inhibition of croton oil-induced ear edema at 10 mg/kg, ip administered 1 hr before croton oil challenge measured after 3 hrs by hematoxylin and eosin staining based assay. The format is functional, organism-based. The method in brief: (§1)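 SD male rats dosed i.p. (10 mg/kg) 1 h before topical croton oil (5% in acetone) on inner right ear; left ear got acetone only. At 3 h rats sacrificed, 6 mm ear punches taken, fixed in 4% paraformaldehyde overnight, paraffin-embedded, H&E-stained for edema and inflammatory cell infiltrate; seven animals per group.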

In series [4] the test system is Peritoneal macrophage. Description: Antiinflammatory activity in C57BL/6 mouse peritoneal macrophages assessed as inhibition of LPS-induced nitric oxide production at 60 uM preincubated for 1 hr followed by LPS challenge for 48 hrs by Griess assay. The format is functional. The conditions noted are these: C57BL/6, Peritoneal macrophage. The gist of the method:
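Thioglycolate-elicited C57BL/6 mouse peritoneal macrophages, plated at 5 × 10^5 cells/mL and incubated overnight. Compound given at 15, 30 or 60 μM for 1 h, then LPS 10 μg/mL. Medium mixed 1:1 with Griess reagent for 10 min at room temperature, absorbance read at 540 nm, nitrite quantified against a NaNO2 standard. L-NIL 20 μM as positive control; three independent experiments.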

The subject of series [5] is Rattus norvegicus. As to the kind of experiment: Antiinflammatory activity in Sprague-Dawley rat assessed as inhibition of croton oil-induced inflammatory cell infiltration at 10 mg/kg, ip administered 1 hr before croton oil challenge measured after 3 hrs by hematoxylin and eosin staining based assay. Type of series: functional, organism-based. The gist of the method:
as §1

Series [6] is described as follows: Cytotoxicity against C57BL/6 mouse peritoneal macrophages assessed as cell viability at 60 uM after 24 hrs by MTT assay. Type of series: cell-based, Peritoneal macrophage. The conditions noted are these: read-out: Activity. The method in brief:
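Peritoneal macrophages from thioglycolate-elicited C57BL/6 male mice (harvested by lavage after 4 days, cultured in DMEM/10% FBS) exposed 24 h up to 60 μM; viability by MTT assay.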

Series [7] has as its system Peritoneal macrophage. Description: Antiinflammatory activity in C57BL/6 mouse peritoneal macrophages assessed as inhibition of LPS-induced PGE2 production at 60 uM preincubated for 1 hr followed by LPS challenge for 48 hrs by ELISA method. The conditions noted are these: C57BL/6, Peritoneal macrophage. Type of series: functional.
Another series has as its system Mus musculus. As to the kind of experiment: Inhibition of LPS-induced iNOS mRNA expression in C57BL/6 mouse liver at 10 mg/kg, ip pretreated for 1 hr followed by LPS challenge for 6 hrs by qRT-PCR method. Type of series: functional, organism-based. The gist of the method: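 Male C57BL/6 mice given 10 mg/kg i.p. or vehicle 1 h before LPS (Salmonella enterica, 25 mg/kg i.p.); liver collected 6 h after LPS, frozen at −80 °C. Liver mRNA by SYBR qRT-PCR normalized to β-actin; protein by Western blot for p-STAT1 (Y701, S727). Eight mice per group; mean ± SD.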

Active and inactive are the calls of the source. The rule behind the calls is not given here.

On to `Cc1cc(=O)c2c(O)c([C@@H]3O[C@H](CO)[C@@H](O)[C@H](O)[C@H]3O)c(O)cc2o1` [BIFLORIN], for which, in the series with Rattus norvegicus [1], the inhibition in vivo at 5 mg/kg worked out at 33.4%. Further, in the series on Rattus norvegicus [2], the inhibition in vivo at 15 mg/kg worked out at 60%. The inhibition entry in the series with Rattus norvegicus [3], in the series on Rattus norvegicus [5] and in the series with Mus musculus was “Active” throughout. Moreover, the figures for the inhibition at 60 µM with Peritoneal macrophage [4] and with Peritoneal macrophage [7] were 55.9% and 42.2%, respectively. The viability at 24 h, 60 µM in series [6] was determined as 90.4%.

(Values after ChEMBL document CHEMBL4477178, “Biflorin, Isolated from the Flower Buds of Syzygium aromaticum L., Suppresses LPS-Induced Inflammatory Mediators via STAT1 Inactivation in Macrophages and Protects Mice from Endotoxin Shock” (J Nat Prod, 2016).)
